Screens: PubChem, several laboratories
Shown are actives, neighbours in structure and some others; about 5.2% of the full set was active somewhere.
M1 antag: antagonists of rat M1 muscarinic receptor; AID 628; CHO-M1 cells, Fluo-4 calcium, ACh EC80 antagonist mode; stronger effect = lower value; P08482; B-score at 10 µM; hit rate 3.4% among 64,000;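 active = calcium fluorescence response, raw or row-and-column corrected B-score, differing from the plate sample mean either way at a set confidence level, mostly lower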
WNV NS2B-NS3 inh: blocks West Nile virus NS2B-NS3 protease activity; P06935; WNV NS2B-NS3 protease, fluorogenic substrate Ex360/Em465; stronger effect = lower value; z-score (concentration not given with the values); hit rate 0.18% among 65,000; AID 577; in the data active = z-score below about -3
E coli WT exp: blocks growth of wild type E. coli BW25113; hit rate 0.15% among 98,000; AID 710; OD600 absorbance; growth inhibition, % at 100 µM;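 active = growth inhibition above about 50% at one test dose, limit read from the data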;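 also: growth measured after 20 h incubation at 37 °C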
AP ELISA ortho: orthogonal test for alternative complement pathway inhibitors. hit rate 0.08% among 62,000. AID 1235. inhibition, % at 5 µM. Human serum alternative complement pathway, LPS-coated ELISA, C3 deposition; tested in compound mixtures;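 active = inhibition above 30% in each of the two pooled mixtures holding the compound, so the lower value exceeds 30%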
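Test system: human serum alternative complement pathway, C3 deposition on LPS-coated wells; also added: Plate-bound LPS; doses: 5 µM per compound in ten-compound mixtures; schedule: 1 h at 37 °C; detection: Anti-C3 ELISA, OD 450 nm; evaluation: percent inhibition of C3 deposition onto LPS; repeats: two pool placements per compound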
M1 ag: M1 muscarinic receptor agonism; CHO-M1 cells, Fluo-4 calcium fluorescence, agonist mode; stronger effect = higher value; B-score at 10 µM; hit rate 3% among 64,000; AID 626;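 active = fluorescence rise, raw or as B-score row- and column-corrected plate score, outside the 99.7% band of its plate's samples, either direction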
Ecoli tolC: E. coli tolC mutant growth inhibition. growth inhibition, % at 10 µM (by protocol). hit rate 2.2% among 65,000. E. coli BW25113 tolC mutant growth, OD615;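 active = growth inhibition at or above a cutoff equal to the mean over every tested compound plus 3 SD, cut at about 60% in these data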;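 also: growth measured after 20 h incubation at 37 °C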
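Assay system: tolC-deleted E. coli BW25113. Medium: kanamycin-containing LB broth (50 µg/mL). Dosing: 10 µM final, single dose. Timing: bacterial growth with compound for 20 h at 37 °C. Detection: A615 absorbance measurement. Read-out basis: growth inhibition in percent.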
M1 agonist conf: rat M1 muscarinic agonism, confirmation; CHO-M1 cells, Fluo-4 calcium fluorescence, agonist mode; actives lie on both sides; hit rate 19% among 1,700; AID 1488; fluorescence change (max-min) at 10 µM; shares compounds with M1 ag;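 active = fluorescence change differs from the solvent-only DMSO control mean at a set confidence level in both duplicate runs; inconclusive = differs from solvent-only control mean in just one of two runs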;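 also: an EC20 dose of acetylcholine follows compound addition during the same imaging run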
M4 ag counter: counter-screen for M1 agonists: activity at rat M4 receptor; CHO M4/Gqi5 cells, Fluo-4 calcium fluorescence, agonist mode; actives lie on both sides; hit rate 9% among 1,700; fluorescence change (max-min) at 10 µM; shares compounds with M1 ag;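 active = fluorescence change differing from the plate's solvent-only control wells at 99.7% confidence in both duplicates, whether higher or lower; inconclusive = differs from solvent controls in only one of two duplicates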
Target sequence (P08485 whole entry, looked up): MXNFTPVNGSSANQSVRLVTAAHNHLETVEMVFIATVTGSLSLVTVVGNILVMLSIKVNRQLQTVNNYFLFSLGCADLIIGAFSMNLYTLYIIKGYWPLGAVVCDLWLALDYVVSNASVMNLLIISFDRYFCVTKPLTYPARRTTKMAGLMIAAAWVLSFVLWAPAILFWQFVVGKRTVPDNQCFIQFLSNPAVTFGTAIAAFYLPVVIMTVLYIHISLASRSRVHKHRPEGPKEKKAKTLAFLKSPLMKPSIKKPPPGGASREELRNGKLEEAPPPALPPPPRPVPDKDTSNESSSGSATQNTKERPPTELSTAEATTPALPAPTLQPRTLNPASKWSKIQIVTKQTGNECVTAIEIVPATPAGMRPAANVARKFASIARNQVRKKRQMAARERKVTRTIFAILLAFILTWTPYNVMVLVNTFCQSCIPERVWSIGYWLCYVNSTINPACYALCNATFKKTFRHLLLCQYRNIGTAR
Hits are given with their value.

CCn1c(N2CCN(C(=S)NCCc3ccccc3)CC2)nc2ccccc21 was read as E coli WT exp inactive.
`Cc1c(Nc2nc3ccccc3nc2N2CCN(c3ccccc3)CC2)c(=O)n(-c2ccccc2)n1C` gave M1 antag inactive, WNV NS2B-NS3 inh inactive, E coli WT exp inactive, AP ELISA ortho inactive, M1 ag 3.6, Ecoli tolC inactive, M1 agonist conf inactive and M4 ag counter inactive.
c1ccc(CSc2nnc(-c3ccco3)n2Cc2ccco2)cc1 was read as M1 antag inactive, WNV NS2B-NS3 inh inactive, E coli WT exp inactive, AP ELISA ortho inactive, M1 ag inactive and Ecoli tolC inactive.
`CCCCOc1ccc(/C=C/C(=O)NCCc2nc3ccccc3[nH]2)cc1` gave E coli WT exp inactive.
`Cc1ccc(C(=O)Nc2cnc3sc(C)nn3c2=O)cc1` gave M1 antag inactive, WNV NS2B-NS3 inh inactive, E coli WT exp inactive, AP ELISA ortho inactive, M1 ag inactive and Ecoli tolC inactive.
For FC(F)(F)c1nc2ccccc2nc1N/N=C\c1ccccc1 the results were E coli WT exp inactive.
`COc1cc(/C=C/C(=O)CC(=O)/C=C/c2ccc(O)c(OC)c2)ccc1O` gave M1 antag inactive, WNV NS2B-NS3 inh inactive, AP ELISA ortho inactive, M1 ag 164, Ecoli tolC inactive, M1 agonist conf 367 and M4 ag counter 401.
CCCCOc1ncnc2c1[nH]c1ccc(F)cc12 was read as M1 antag inactive, WNV NS2B-NS3 inh inactive, E coli WT exp inactive, AP ELISA ortho inactive, M1 ag 5.42, Ecoli tolC inactive, M1 agonist conf inactive and M4 ag counter inactive.
For COc1ccc(S(=O)(=O)NCCCCNS(=O)(=O)c2ccc(OC)cc2)cc1 the results were M1 antag inactive, WNV NS2B-NS3 inh inactive, E coli WT exp inactive, AP ELISA ortho inactive, M1 ag -4.2, Ecoli tolC inactive, M1 agonist conf inactive and M4 ag counter inactive.
`O=C(Nc1ccc2c(c1)OCO2)C1Cc2ccccc2CN1S(=O)(=O)c1cccs1` (stereo not given) gave M1 antag inactive, WNV NS2B-NS3 inh inactive, E coli WT exp inactive, AP ELISA ortho inactive, M1 ag 5.5, Ecoli tolC inactive, M1 agonist conf inactive and M4 ag counter inactive.
For O=C(O)c1cccc(Cn2cc(Br)cn2)c1 the results were M1 antag inactive, WNV NS2B-NS3 inh inactive, E coli WT exp inactive, AP ELISA ortho inactive, M1 ag inactive and Ecoli tolC inactive.
C=CCn1c(Cc2csc(N)n2)nnc1SCc1ccc(C(=O)OC)cc1 was read as M1 antag inactive, WNV NS2B-NS3 inh inactive, E coli WT exp inactive, AP ELISA ortho inactive, M1 ag inactive and Ecoli tolC inactive.
For COc1ccc(OC)c(Nc2cc(C(=O)NCCCN3CCOCC3)c3ccccc3n2)c1 the results were M1 antag inactive, WNV NS2B-NS3 inh inactive, E coli WT exp inactive, AP ELISA ortho inactive, M1 ag 7.5, Ecoli tolC inactive, M1 agonist conf -26 and M4 ag counter -79.
`O=C(CCc1nc(-c2ccccc2)no1)NCC1CCCO1` (stereo not given) gave M1 antag inactive, WNV NS2B-NS3 inh inactive, E coli WT exp inactive, AP ELISA ortho inactive, M1 ag inactive and Ecoli tolC inactive.
O=C(Cc1c(C(=O)O)[nH]c2ccc(Cl)cc12)Nc1ccc2c(c1)OCCO2 was read as M1 antag inactive, WNV NS2B-NS3 inh inactive, E coli WT exp inactive, AP ELISA ortho inactive, M1 ag inactive and Ecoli tolC inactive.
